Assays:
[1] = target: T1, Ephrin type-A receptor 8 (Homo sapiens) (UniProt P29322); assay: Inhibition of EPHA8 (unknown origin) assessed as residual activity at 1000 nM by KINOMEscan analysis relative to control
T1 sequence (whole entry): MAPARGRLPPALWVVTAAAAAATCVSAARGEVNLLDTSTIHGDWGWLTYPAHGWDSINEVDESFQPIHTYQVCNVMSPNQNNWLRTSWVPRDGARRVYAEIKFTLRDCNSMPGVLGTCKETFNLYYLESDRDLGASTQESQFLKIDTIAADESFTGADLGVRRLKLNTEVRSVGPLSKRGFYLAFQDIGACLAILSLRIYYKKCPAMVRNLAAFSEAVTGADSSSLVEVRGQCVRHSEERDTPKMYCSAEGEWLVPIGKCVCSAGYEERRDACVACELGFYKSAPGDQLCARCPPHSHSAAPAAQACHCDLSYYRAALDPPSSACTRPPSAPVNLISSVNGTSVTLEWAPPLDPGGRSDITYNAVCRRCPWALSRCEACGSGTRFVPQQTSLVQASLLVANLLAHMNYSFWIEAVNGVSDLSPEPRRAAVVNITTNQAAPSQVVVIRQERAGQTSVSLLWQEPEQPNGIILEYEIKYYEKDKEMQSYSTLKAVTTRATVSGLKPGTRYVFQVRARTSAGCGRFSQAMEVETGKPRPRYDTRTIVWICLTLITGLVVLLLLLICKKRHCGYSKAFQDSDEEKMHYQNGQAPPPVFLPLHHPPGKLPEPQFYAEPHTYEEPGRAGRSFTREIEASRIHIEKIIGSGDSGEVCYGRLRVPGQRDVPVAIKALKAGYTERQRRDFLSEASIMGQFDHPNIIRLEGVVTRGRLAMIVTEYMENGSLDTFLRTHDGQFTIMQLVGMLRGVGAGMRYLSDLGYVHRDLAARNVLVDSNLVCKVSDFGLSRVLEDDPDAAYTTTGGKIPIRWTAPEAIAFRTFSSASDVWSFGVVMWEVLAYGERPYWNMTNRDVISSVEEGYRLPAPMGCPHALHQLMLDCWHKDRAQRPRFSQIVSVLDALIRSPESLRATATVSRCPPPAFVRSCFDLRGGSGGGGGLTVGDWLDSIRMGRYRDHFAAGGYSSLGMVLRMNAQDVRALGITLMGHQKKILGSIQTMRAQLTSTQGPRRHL

K562 = assay: Antiproliferative activity against human K562 cells assessed as inhibition of cell viability incubated for 72 hrs by Cell Titer Glo assay; assay type: functional, cell-based; conditions: K562, 72 h
Procedure, shortened: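 K-562 cells (wild-type KRAS, sourced from ATCC) were tested for antiproliferative response.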

[2] = target: Serine/threonine-protein kinase 32A (Homo sapiens) (UniProt Q8WU08); assay: Inhibition of YANK1 (unknown origin) assessed as residual activity at 1000 nM by KINOMEscan analysis relative to control
Serine/threonine-protein kinase 32A (Homo sapiens), sequence (Q8WU08 whole entry): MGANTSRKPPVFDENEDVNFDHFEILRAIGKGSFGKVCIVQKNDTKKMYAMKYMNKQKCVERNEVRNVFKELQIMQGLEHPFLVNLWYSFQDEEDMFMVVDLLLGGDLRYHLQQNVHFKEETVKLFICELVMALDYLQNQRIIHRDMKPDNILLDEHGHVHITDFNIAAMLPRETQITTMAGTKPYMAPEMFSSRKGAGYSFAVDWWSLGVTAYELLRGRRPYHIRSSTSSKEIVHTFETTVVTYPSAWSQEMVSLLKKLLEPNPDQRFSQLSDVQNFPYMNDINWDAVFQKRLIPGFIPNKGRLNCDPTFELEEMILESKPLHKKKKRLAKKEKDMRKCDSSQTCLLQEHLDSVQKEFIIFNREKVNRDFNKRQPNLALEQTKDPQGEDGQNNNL

[3] = target: T2, Cyclin-G-associated kinase (Homo sapiens) (UniProt O14976); assay: Inhibition of GAK (unknown origin) assessed as residual activity at 1000 nM by KINOMEscan analysis relative to control
T2 sequence (whole entry): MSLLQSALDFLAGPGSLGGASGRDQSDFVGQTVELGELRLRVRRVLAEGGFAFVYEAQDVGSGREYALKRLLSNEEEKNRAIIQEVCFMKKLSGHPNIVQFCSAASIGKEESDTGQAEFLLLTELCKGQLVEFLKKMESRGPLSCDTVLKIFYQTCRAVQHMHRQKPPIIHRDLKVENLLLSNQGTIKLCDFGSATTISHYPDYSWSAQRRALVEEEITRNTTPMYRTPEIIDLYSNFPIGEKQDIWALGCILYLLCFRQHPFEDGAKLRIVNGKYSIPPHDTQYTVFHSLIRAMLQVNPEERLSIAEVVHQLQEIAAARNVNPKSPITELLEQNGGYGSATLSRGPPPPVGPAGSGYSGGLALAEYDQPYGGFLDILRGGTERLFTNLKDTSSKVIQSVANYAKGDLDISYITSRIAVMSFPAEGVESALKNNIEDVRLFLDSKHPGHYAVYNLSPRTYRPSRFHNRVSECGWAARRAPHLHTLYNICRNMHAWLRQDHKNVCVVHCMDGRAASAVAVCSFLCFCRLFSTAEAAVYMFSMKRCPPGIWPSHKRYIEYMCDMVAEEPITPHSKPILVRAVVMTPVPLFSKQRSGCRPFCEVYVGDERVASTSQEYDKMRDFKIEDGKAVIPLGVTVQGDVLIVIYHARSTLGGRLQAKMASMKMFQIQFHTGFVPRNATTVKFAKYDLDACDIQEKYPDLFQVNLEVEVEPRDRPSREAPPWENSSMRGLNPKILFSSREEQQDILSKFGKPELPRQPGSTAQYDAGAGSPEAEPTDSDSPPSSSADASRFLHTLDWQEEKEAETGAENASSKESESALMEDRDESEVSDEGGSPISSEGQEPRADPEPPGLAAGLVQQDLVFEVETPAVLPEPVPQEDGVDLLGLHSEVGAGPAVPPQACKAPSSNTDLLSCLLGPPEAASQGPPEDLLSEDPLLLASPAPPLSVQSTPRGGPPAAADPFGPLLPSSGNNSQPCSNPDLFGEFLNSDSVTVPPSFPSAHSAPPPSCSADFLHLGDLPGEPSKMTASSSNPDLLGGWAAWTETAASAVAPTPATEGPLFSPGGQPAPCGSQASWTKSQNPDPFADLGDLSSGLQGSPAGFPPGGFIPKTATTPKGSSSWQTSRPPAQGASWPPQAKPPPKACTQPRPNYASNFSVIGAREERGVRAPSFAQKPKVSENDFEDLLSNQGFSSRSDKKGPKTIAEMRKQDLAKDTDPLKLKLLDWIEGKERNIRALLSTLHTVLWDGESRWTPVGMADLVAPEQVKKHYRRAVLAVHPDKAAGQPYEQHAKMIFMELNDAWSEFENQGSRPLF

Row | Structure (SMILES) | Activity [1] | IC50 (K562) | Activity [2] | Activity [3]
1 | COc1cc2nc(C)nc(N[C@H](C)c3cccc(-c4cn[nH]c4)c3)c2cc1OC | 100% | 3100 nM | 97% | 96%
2 | CNCc1ccccc1-c1csc([C@@H](C)Nc2nc(C)nc3cc(OC)c(OC)cc23)c1 [BAY-293] | – | 1090 nM | – | –
3 | COc1cc2ncnc(N[C@H](C)c3cccc4ccccc34)c2cc1OC | 94% | – | 86% | 59%

From ChEMBL document CHEMBL5678818, “Discovery of potent SOS1 inhibitors that block RAS activation via disruption of the RAS-SOS1 interaction” (Proc Natl Acad Sci U S A, 2019)
